Where two headings read alike, the source gives them in different places.
Set-up: species or system human
Procedure, shortened: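 Organ time–activity curves came from whole-body scan VOI data. These were fitted mono-exponentially in five animals; in the sixth, with two scans, a linear fit to the log values was used. Time-integrated activity coefficients were scaled by the ratio of body-mass-normalised human to CT-derived macaque organ masses. Intestinal values were split in thirds across small intestine, ULI and LLI. Organ doses (mSv/MBq) were computed per animal with the OLINDA/EXM 1.1 adult male model.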

## O=C(O)C[18F] [^18F-FACE, ^18F-fluoroacetate]
From animal 2, male
  Organ dose to adult human model, Lungs: 0.010 mSv/MBq
  Organ dose to adult human model, Muscle: 0.010 mSv/MBq
  Organ dose to adult human model, Osteogenic cells: 0.014 mSv/MBq
  Organ dose to adult human model, Pancreas: 0.014 mSv/MBq
  Organ dose to adult human model, Red marrow: 0.011 mSv/MBq
  Organ dose to adult human model, Skin: 0.007 mSv/MBq
  Organ dose to adult human model, Small intestine: 0.045 mSv/MBq
  Organ dose to adult human model, Spleen: 0.011 mSv/MBq
  Organ dose to adult human model, Stomach wall: 0.013 mSv/MBq
  Organ dose to adult human model, Testes: 0.009 mSv/MBq
  Organ dose to adult human model, Thymus: 0.010 mSv/MBq
  Organ dose to adult human model, Thyroid: 0.009 mSv/MBq
  Organ dose to adult human model, ULI wall (upper large intestine): 0.071 mSv/MBq
  Organ dose to adult human model, Urinary bladder wall: 0.015 mSv/MBq
From animal 3, male
  Dose to adult human model, Total body: 0.012 mSv/MBq
  ED effective dose, adult human model: 0.028 mSv/MBq
  EDE effective dose equivalent, adult human model: 0.030 mSv/MBq
  Organ dose to adult human model, Adrenals: 0.013 mSv/MBq
  Organ dose to adult human model, Brain: 0.009 mSv/MBq
  Organ dose to adult human model, Breasts: 0.008 mSv/MBq
  Organ dose to adult human model, Gallbladder wall: 0.017 mSv/MBq
  Organ dose to adult human model, Heart wall: 0.020 mSv/MBq
  Organ dose to adult human model, Kidneys: 0.034 mSv/MBq
  Organ dose to adult human model, LLI wall (lower large intestine): 0.120 mSv/MBq
  Organ dose to adult human model, Liver: 0.014 mSv/MBq
  Organ dose to adult human model, Lungs: 0.010 mSv/MBq
  Organ dose to adult human model, Muscle: 0.011 mSv/MBq
  Organ dose to adult human model, Osteogenic cells: 0.016 mSv/MBq
  Organ dose to adult human model, Pancreas: 0.014 mSv/MBq
  Organ dose to adult human model, Red marrow: 0.012 mSv/MBq
  Organ dose to adult human model, Skin: 0.008 mSv/MBq
  Organ dose to adult human model, Small intestine: 0.055 mSv/MBq
  Organ dose to adult human model, Spleen: 0.012 mSv/MBq
  Organ dose to adult human model, Stomach wall: 0.014 mSv/MBq
  Organ dose to adult human model, Testes: 0.010 mSv/MBq
  Organ dose to adult human model, Thymus: 0.010 mSv/MBq
  Organ dose to adult human model, Thyroid: 0.010 mSv/MBq
  Organ dose to adult human model, ULI wall (upper large intestine): 0.088 mSv/MBq
  Organ dose to adult human model, Urinary bladder wall: 0.017 mSv/MBq
From animal 4, female
  Dose to adult human model, Total body: 0.008 mSv/MBq
  ED effective dose, adult human model: 0.016 mSv/MBq
  EDE effective dose equivalent, adult human model: 0.019 mSv/MBq
  Organ dose to adult human model, Adrenals: 0.010 mSv/MBq
  Organ dose to adult human model, Brain: 0.005 mSv/MBq
  Organ dose to adult human model, Breasts: 0.005 mSv/MBq
  Organ dose to adult human model, Gallbladder wall: 0.040 mSv/MBq
  Organ dose to adult human model, Heart wall: 0.027 mSv/MBq
  Organ dose to adult human model, Kidneys: 0.026 mSv/MBq
  Organ dose to adult human model, LLI wall (lower large intestine): 0.060 mSv/MBq
  Organ dose to adult human model, Liver: 0.032 mSv/MBq
  Organ dose to adult human model, Lungs: 0.007 mSv/MBq
  Organ dose to adult human model, Muscle: 0.007 mSv/MBq
  Organ dose to adult human model, Osteogenic cells: 0.010 mSv/MBq
  Organ dose to adult human model, Ovaries: 0.013 mSv/MBq
  Organ dose to adult human model, Pancreas: 0.010 mSv/MBq
  Organ dose to adult human model, Red marrow: 0.007 mSv/MBq
  Organ dose to adult human model, Skin: 0.005 mSv/MBq
  Organ dose to adult human model, Small intestine: 0.029 mSv/MBq
  Organ dose to adult human model, Spleen: 0.008 mSv/MBq
  Organ dose to adult human model, Stomach wall: 0.009 mSv/MBq
  Organ dose to adult human model, Thymus: 0.007 mSv/MBq
  Organ dose to adult human model, Thyroid: 0.006 mSv/MBq
  Organ dose to adult human model, ULI wall (upper large intestine): 0.045 mSv/MBq
  Organ dose to adult human model, Urinary bladder wall: 0.014 mSv/MBq
  Organ dose to adult human model, Uterus: 0.011 mSv/MBq
From animal 5, female
  Dose to adult human model, Total body: 0.010 mSv/MBq
  ED effective dose, adult human model: 0.018 mSv/MBq
  EDE effective dose equivalent, adult human model: 0.021 mSv/MBq
  Organ dose to adult human model, Adrenals: 0.012 mSv/MBq
  Organ dose to adult human model, Brain: 0.008 mSv/MBq
  Organ dose to adult human model, Breasts: 0.008 mSv/MBq
  Organ dose to adult human model, Gallbladder wall: 0.036 mSv/MBq
  Organ dose to adult human model, Heart wall: 0.015 mSv/MBq
  Organ dose to adult human model, Kidneys: 0.042 mSv/MBq
  Organ dose to adult human model, LLI wall (lower large intestine): 0.062 mSv/MBq
  Organ dose to adult human model, Liver: 0.015 mSv/MBq
  Organ dose to adult human model, Lungs: 0.009 mSv/MBq
  Organ dose to adult human model, Muscle: 0.010 mSv/MBq
  Organ dose to adult human model, Osteogenic cells: 0.014 mSv/MBq
  Organ dose to adult human model, Ovaries: 0.017 mSv/MBq
  Organ dose to adult human model, Pancreas: 0.013 mSv/MBq
  Organ dose to adult human model, Red marrow: 0.010 mSv/MBq
  Organ dose to adult human model, Skin: 0.007 mSv/MBq
  Organ dose to adult human model, Small intestine: 0.031 mSv/MBq
  Organ dose to adult human model, Spleen: 0.011 mSv/MBq
  Organ dose to adult human model, Stomach wall: 0.012 mSv/MBq
  Organ dose to adult human model, Thymus: 0.009 mSv/MBq
  Organ dose to adult human model, Thyroid: 0.009 mSv/MBq
  Organ dose to adult human model, ULI wall (upper large intestine): 0.047 mSv/MBq
  Organ dose to adult human model, Urinary bladder wall: 0.017 mSv/MBq
  Organ dose to adult human model, Uterus: 0.014 mSv/MBq
From animal 6, female
  Dose to adult human model, Total body: 0.012 mSv/MBq
  ED effective dose, adult human model: 0.018 mSv/MBq
  EDE effective dose equivalent, adult human model: 0.019 mSv/MBq
  Organ dose to adult human model, Adrenals: 0.013 mSv/MBq
  Organ dose to adult human model, Brain: 0.010 mSv/MBq
  Organ dose to adult human model, Breasts: 0.009 mSv/MBq
  Organ dose to adult human model, Gallbladder wall: 0.016 mSv/MBq
  Organ dose to adult human model, Heart wall: 0.017 mSv/MBq
  Organ dose to adult human model, Kidneys: 0.026 mSv/MBq
  Organ dose to adult human model, LLI wall (lower large intestine): 0.052 mSv/MBq
  Organ dose to adult human model, Liver: 0.017 mSv/MBq
  Organ dose to adult human model, Lungs: 0.011 mSv/MBq
  Organ dose to adult human model, Muscle: 0.011 mSv/MBq
  Organ dose to adult human model, Osteogenic cells: 0.017 mSv/MBq
  Organ dose to adult human model, Ovaries: 0.018 mSv/MBq
  Organ dose to adult human model, Pancreas: 0.014 mSv/MBq
  Organ dose to adult human model, Red marrow: 0.011 mSv/MBq
  Organ dose to adult human model, Skin: 0.009 mSv/MBq
  Organ dose to adult human model, Small intestine: 0.029 mSv/MBq
  Organ dose to adult human model, Spleen: 0.013 mSv/MBq
  Organ dose to adult human model, Stomach wall: 0.013 mSv/MBq
  Organ dose to adult human model, Thymus: 0.011 mSv/MBq
  Organ dose to adult human model, Thyroid: 0.011 mSv/MBq
  Organ dose to adult human model, ULI wall (upper large intestine): 0.040 mSv/MBq
  Organ dose to adult human model, Urinary bladder wall: 0.021 mSv/MBq
  Organ dose to adult human model, Uterus: 0.016 mSv/MBq
